Data as given in PubChem BioAssay.
Inconclusive results are not listed. The source made the active and inactive calls.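 The calls were made as follows, unless noted: active = cell viability at or below a set limit in both duplicate runs, the limit being the all-compound median minus 4 SD (cut at about 23% in these data, passing the limit was not always enough); inconclusive = no clear call, values can overlap the other calls; inactive = the rest.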

Columns and labels:
[1] = OD615 S. cerevisiae growth inhibition, permissive medium, pilot counter-assay, permissive growth control for S. cerevisiae lifespan shortening project (AID 705;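 active = growth inhibition above 25% in both replicates, a cutoff set 3 SD above the mean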); conditions: OD615, 24 h, at 10 µM, active compounds read high
Outline: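 Material: engineered DeaD yeast; Compound: one dose 10 µM, DMSO 0.25% final; Detection: absorbance (optical density) at 615 nm; Buffer or medium: permissive raffinose/galactose medium; Timing: 24 h exposure, 30 °C.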

[2] = Restrictive medium S. cerevisiae growth inhibition, OD615, pilot screen of yeast lifespan reduction project, restrictive growth control (AID 706;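 active = growth inhibition above a set limit, 3 SD over mean compound inhibition, in both replicates, cut at about 43% in these data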;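 also: modified DeaD lifespan yeast strain shifted to restrictive glucose medium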); conditions: OD615, 48 h, at 10 µM, active compounds read high
Outline: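 Buffer or medium: restrictive glucose medium (CSMM-D); test system: modified S. cerevisiae; doses: single dose of 10 µM compound final, 0.25% DMSO; schedule: 48 h compound exposure at 30 °C; detection: absorbance (optical density) measured at 615 nm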

[3] = viability gain of MRP-1-high H69AR cells under doxorubicin, pilot screen, MRP-1 activator project, CellTiter-Glo, duplicate (AID 807;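 active = viability increase at or above a cutoff of the median across tested compounds plus 3 SD, cut at about 8.5% in these data, passing the limit was not always enough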;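 also: compound pretreatment 18-22 h then 72 h combined with doxorubicin; 0% = doxorubicin alone and 100% = vehicle without doxorubicin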); conditions: H69AR viability with doxorubicin, CellTiter-Glo luminescence; at 10 µM; active compounds read high
[4] = growth suppression of beta-catenin knockout HCT116, pilot screen, human colon tumor cells (AID 823); conditions: CellTiter-Glo, 60 h, at 10 µM, active compounds read low;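 also: 0% = wells killed by 20 µM Hyamine and 100% = untreated DMSO cell wells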
[5] = growth suppression of PTEN-deleted HCT116, pilot screen, cell-based, HCT116 clonal line, CellTiter-Glo (AID 824;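 active = viability at or below 27.92% in each of two runs, the all-compound median minus 4 SD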;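 also: 0% = 20 µM Hyamine control and 100% = vehicle cell control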); conditions: 60 h, at 10 µM, active compounds read low
[6] = inhibitors of the yeast RAM network, pilot screen, dse1pr::URA3 reporter, 5-FOA selection (AID 869;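 active = inhibition over a set limit, the all-compound mean plus 3 SD, in both replicate runs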;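 also: 0% = DMSO wells with no growth and 100% = 10 µM 1-NA-PP1 with full growth; RAM network block rescues cells from 5-FOA so hits raise OD615 growth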); conditions: S. cerevisiae dse1pr::URA3 5-FOA growth, OD615, 2 d; at 10 µM; active compounds read high; strain carries analog-sensitive mutant Cbk1 kinase
[7] = RAM signaling pathway blockade in yeast – S. cerevisiae, Pdr1DBD-CYC8 efflux-inhibited sensitized strain, primary screen (AID 1298;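 active = RAM network inhibition above 8.4% in each of two replicates, 3 SD over the compound average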;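 also: 0% = DMSO untreated cells without growth and 100% = 10 µM 1-NA-PP1 full growth; higher means more yeast growth rescued from 5-FOA killing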); conditions: S. cerevisiae cbk1-as DSE1-URA3 strain, 5-FOA growth OD615, 2 d; at 50 µM; active compounds read high

COc1cc2c(cc1OC)C(C(=O)N1CCCC1)C(c1ccccc1F)N(C)C2=O (configuration not stated)
inactive: growth inhibition [1] -23.3% | growth inhibition [2] -16.3% | viability increase [3] -1.68% | viability [4] 91.3% | viability [5] 97% | inhibition [6] 0.27% | RAM network inhibition [7] 3.55%

Cn1c(=O)c2c(SCc3cccnc3)nc(C3CC3)nc2n(C)c1=O
inactive: growth inhibition [1] 1.77% | growth inhibition [2] -1.23% | viability increase [3] 0.27% | viability [4] 94.5% | viability [5] 83.4% | inhibition [6] -0.18% | RAM network inhibition [7] -1.65%

CNc1oc(C)nc1S(=O)(=O)c1ccccc1
inactive: growth inhibition [1] -13.1% | growth inhibition [2] -7.71% | viability increase [3] -0.15% | viability [4] 99.9% | viability [5] 98.1% | inhibition [6] 1.98% | RAM network inhibition [7] 0.25%

CC1=C(C(=O)OC(C)C)C(c2cccnc2)n2ncnc2N1 (configuration not stated)
inactive: growth inhibition [1] -6.7% | growth inhibition [2] -11% | viability increase [3] 0.27% | viability [4] 101% | viability [5] 100% | inhibition [6] 0.07% | RAM network inhibition [7] 5.02%

CCOC(=O)Cc1csc(NC(=O)COc2ccc(N(C)S(=O)(=O)c3cccs3)cc2)n1
inactive: growth inhibition [1] -7.54% | growth inhibition [2] -11.7% | viability increase [3] -1.76% | viability [4] 71% | viability [5] 80.3% | inhibition [6] 0.12% | RAM network inhibition [7] 1.7%

Cc1oc(-c2cccs2)nc1CS(=O)CC(=O)NC1CCCCCC1 (configuration not stated)
active: growth inhibition [2] 51.7%
inactive: growth inhibition [1] 11.3% | viability increase [3] -2.99% | viability [4] 75.4% | viability [5] 84.5% | inhibition [6] -0.045% | RAM network inhibition [7] -1.22%

CCOc1ccc(C2c3c(oc4ccccc4c3=O)C(=O)N2CCCN2CCOCC2)cc1OCC (configuration not stated)
inactive: growth inhibition [1] -14% | growth inhibition [2] -31.3% | viability increase [3] -4.89% | viability [4] 102% | viability [5] 88.6% | inhibition [6] 0.48% | RAM network inhibition [7] 1.21%

Cc1c(N=Cc2ccco2)c(=O)n(-c2ccccc2)n1C
inactive: growth inhibition [1] -11.1% | growth inhibition [2] -8.96% | viability increase [3] -1.15% | viability [4] 93.8% | viability [5] 96.7% | inhibition [6] 1.39% | RAM network inhibition [7] 0.89%

CCOC(=O)Cc1csc(NC(=O)COc2ccc(OC)cc2)n1
inactive: growth inhibition [1] -22.4% | growth inhibition [2] -8.99% | viability increase [3] -2.2% | viability [4] 97.2% | viability [5] 92.2% | inhibition [6] 1.89% | RAM network inhibition [7] 0.64%

CCOc1ccc2nc(N3CCC(C(=O)N4CCN(C(=O)c5ccco5)CC4)CC3)sc2c1
inactive: growth inhibition [1] -10.8% | growth inhibition [2] -9.39% | viability increase [3] -4.93% | viability [4] 69.7% | viability [5] 77.7% | inhibition [6] 0.305% | RAM network inhibition [7] 3.91%

CCOC(=O)c1ccc(NC(=O)c2nn(C)cc2Br)cc1
inactive: growth inhibition [1] -7.53% | growth inhibition [2] -10.1% | viability increase [3] -1.34% | viability [4] 101% | viability [5] 105% | inhibition [6] 0.925% | RAM network inhibition [7] 6.88%

Cc1ccsc1C1NC(=O)c2c(sc3c2CCN(C)C3)N1 (configuration not stated)
inactive: growth inhibition [1] -1.86% | growth inhibition [2] 1.39% | viability increase [3] -1.41% | viability [4] 97.5% | viability [5] 98.6% | inhibition [6] 1.37% | RAM network inhibition [7] -0.83%

O=C(Nc1ccc(Br)cc1F)C1CCCN(S(=O)(=O)c2cnc[nH]2)C1 (configuration not stated)
inactive: growth inhibition [1] 2.29% | growth inhibition [2] -10.9% | viability increase [3] 2.99% | viability [4] 92.2% | viability [5] 98% | inhibition [6] 0.905% | RAM network inhibition [7] 5.06%

CCOC(=O)c1ccc(NC(=O)CSc2nc(C)cc(=O)[nH]2)cc1
inactive: growth inhibition [1] -7.82% | growth inhibition [2] 8.13% | viability increase [3] -1.06% | viability [4] 98.5% | viability [5] 100% | inhibition [6] -0.79% | RAM network inhibition [7] 0.78%

COc1ccc(C2C(C(=O)Nc3ccccn3)=C(C)Nc3ncnn32)c(OC)c1 (configuration not stated)
inactive: growth inhibition [1] -8.54% | growth inhibition [2] -6.24% | viability increase [3] -1.04% | viability [4] 101% | viability [5] 92.1% | inhibition [6] 2.48% | RAM network inhibition [7] 7.85%

COc1ccc(N2CC(C(=O)NC3CC(C)(C)NC(C)(C)C3)CC2=O)cc1 (configuration not stated)
inactive: growth inhibition [1] -9.42% | growth inhibition [2] -4.41% | viability increase [3] 0.06% | viability [4] 99.8% | viability [5] 104% | inhibition [6] 0.515% | RAM network inhibition [7] 2.14%

COc1ccc(N2CCC(CNC(=O)Nc3ccc(C)c(C)c3)C2)cc1 (configuration not stated)
inactive: growth inhibition [1] -8.33% | growth inhibition [2] -2.14% | viability increase [3] 1.23% | viability [4] 91.2% | viability [5] 74.8% | inhibition [6] 0.77% | RAM network inhibition [7] 2.95%

CCOC(=O)NCc1ccc2[nH]c(C)cc2c1
inactive: growth inhibition [1] -16.1% | growth inhibition [2] -9.38% | viability increase [3] -1.52% | viability [4] 94.5% | viability [5] 97.1% | inhibition [6] -0.465% | RAM network inhibition [7] 4.71%

c1ccc(-n2ncc3c(NCc4cccnc4)ncnc32)cc1
inactive: growth inhibition [1] -9.01% | growth inhibition [2] 2.41% | viability increase [3] 3.3% | viability [4] 88.1% | viability [5] 83.6% | inhibition [6] 2.49% | RAM network inhibition [7] 0.31%

COCCNC(=O)Cn1cc2c(n1)CCC(C)C2 (configuration not stated)
inactive: growth inhibition [1] -12.9% | growth inhibition [2] -0.165% | viability increase [3] 0.11% | viability [4] 104% | viability [5] 93.9% | inhibition [6] 2.06% | RAM network inhibition [7] 1.1%

CCOC(=O)C1CCN(C(=O)CS(=O)Cc2nc(-c3ccc(C)cc3)oc2C)CC1 (configuration not stated)
inactive: growth inhibition [1] 1.66% | growth inhibition [2] 22.5% | viability increase [3] -3.68% | viability [4] 86.3% | viability [5] 84.6% | inhibition [6] 0.32% | RAM network inhibition [7] 7.5%

Cc1cc(C)nc(SCCCn2c(=O)[nH]c3ccccc32)n1
inactive: growth inhibition [1] -6.43% | growth inhibition [2] -7.19% | viability increase [3] 1.32% | viability [4] 99.9% | viability [5] 90.5% | inhibition [6] 1.02% | RAM network inhibition [7] 10.9%

COc1cc2c(cc1OC)C1=C(C#N)CN(C3CCCCC3)CN1CC2
inactive: growth inhibition [1] -11.3% | growth inhibition [2] 4.15% | viability increase [3] -3.47% | viability [4] 90% | viability [5] 81.1% | inhibition [6] 2.15% | RAM network inhibition [7] 3.92%

O=C(O)CCCC(=O)Nc1ccccc1Br
inactive: growth inhibition [1] 9.25% | growth inhibition [2] 10.5% | viability increase [3] -1.61% | viability [4] 104% | viability [5] 94.8% | inhibition [6] 1.11% | RAM network inhibition [7] 2.11%

Nc1nnc(CCc2ccccc2)s1
inactive: growth inhibition [1] -1.91% | growth inhibition [2] 8.1% | viability increase [3] 0.12% | viability [4] 96.2% | viability [5] 98.9% | inhibition [6] 1.77% | RAM network inhibition [7] 0.62%

Nc1sc2c(c1C(=O)NC1CCS(=O)(=O)C1)CCCC2 (configuration not stated)
inactive: growth inhibition [1] -5.31% | growth inhibition [2] -3.38% | viability increase [3] 0.13% | viability [4] 93.3% | viability [5] 99.1% | inhibition [6] 1.67% | RAM network inhibition [7] 3.3%

COc1ccc(N)cc1C#N
inactive: growth inhibition [1] -7.31% | growth inhibition [2] -5.58% | viability increase [3] -3.17% | viability [4] 98.5% | viability [5] 93.6% | inhibition [6] 1.06% | RAM network inhibition [7] 1.63%

CCc1ccccc1N1CC23C=CC(O2)C(C(=O)OC)C3C1=O (configuration not stated)
inactive: growth inhibition [1] -17.5% | growth inhibition [2] -18.8% | viability increase [3] -0.91% | viability [4] 92.7% | viability [5] 99% | inhibition [6] 0.9% | RAM network inhibition [7] 5.27%

Cn1c(=O)c2c(nc(NC3CCCCC3)n2Cc2ccccc2)n(C)c1=O
inactive: growth inhibition [1] -0.82% | growth inhibition [2] 4.89% | viability increase [3] -3.11% | viability [4] 78.9% | viability [5] 75.5% | inhibition [6] 2.92% | RAM network inhibition [7] 3.48%

Cn1c2ccc(Cl)cc2c2nc3ccccc3nc21
inactive: growth inhibition [1] -12.8% | growth inhibition [2] -4% | viability increase [3] -5.07% | viability [4] 74.7% | viability [5] 76.6% | RAM network inhibition [7] 12.6%
active: inhibition [6] 7.62%

O=C(Cn1cc2c(n1)CCCC2)NCc1cccc(Cl)c1
inactive: growth inhibition [1] 4.46% | growth inhibition [2] 5.37% | viability increase [3] -0.45% | viability [4] 107% | viability [5] 99.3% | inhibition [6] 1.62% | RAM network inhibition [7] 3.09%

COc1ccc(NC2c3ccccc3C(=O)N2c2cccnc2)cc1Cl (configuration not stated)
inactive: growth inhibition [1] 4.54% | growth inhibition [2] 2.02% | viability increase [3] -2.35% | viability [4] 89.5% | viability [5] 80.4% | inhibition [6] 2.27% | RAM network inhibition [7] 0.67%

CCN(CCCNC(=O)Cn1ncc2c(=O)oc3ccccc3c21)c1cccc(C)c1
inactive: growth inhibition [1] 1.03% | growth inhibition [2] 9.37% | viability increase [3] -2.09% | viability [4] 89.9% | viability [5] 87.5% | inhibition [6] 2.57% | RAM network inhibition [7] 3.72%

Cc1cc(C(=O)NCc2ccc3c(c2)OCO3)n(-c2ccccc2)n1
inactive: growth inhibition [1] -8.49% | growth inhibition [2] -5.84% | viability increase [3] -0.01% | viability [4] 92.2% | viability [5] 96.3% | inhibition [6] 0.985% | RAM network inhibition [7] 4.44%

O=C(c1ccc(S(=O)(=O)N2CCOCC2)cc1)N1CCN(c2ccccc2)CC1
inactive: growth inhibition [1] -12.5% | growth inhibition [2] 2.02% | viability increase [3] 0.13% | viability [4] 93.7% | viability [5] 101% | inhibition [6] 1.82% | RAM network inhibition [7] 1.64%

Cc1ccccc1-n1c(C)nc2ccccc21
inactive: growth inhibition [1] -17.5% | growth inhibition [2] -1.88% | viability increase [3] -0.13% | viability [4] 95.9% | viability [5] 93.7% | inhibition [6] 1.79% | RAM network inhibition [7] 1.56%
